From ChEMBL document CHEMBL1151165, “Characterization of the preferred stereochemistry for the neuropharmacologic actions of antillatoxin” (J Nat Prod, 2004)

Assays:
[1] = Increase in cytoplasmic calcium influx in Sprague-Dawley rat CGN cells by FLIPR; assay type: cell-based
Outline: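 Cytoplasmic Ca2+ in cerebellar granule cells was followed by fluo-3 fluorescence, with basal fluorescence (about 4000 units) subtracted. The response is the integrated fluorescence area under the curve, plotted against compound concentration.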

[2] = Cytotoxicity against mouse Neuro2a cells; assay type: cell-based, N2a; settings: read-out: LD50 (the source's name)
[3] = Increase in extracellular acidification rate in Sprague-Dawley rat CGN cells by cytosensor microphysiometer; assay type: cell-based
Outline: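 Cerebellar granule neurons were cultured on porous polycarbonate membranes, and extracellular acidification rate was monitored by microphysiometry over a range of concentrations. Peak acidification rate is expressed as percent of basal proton efflux. Two separate experiments, each in duplicate, mean ± SEM.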

Carassius auratus = assay: Ichthyotoxicity against Carassius auratus; assay type: organism-based; settings: in vivo
[4] = Cytotoxicity in Sprague-Dawley rat CGN cells assessed as LDH release after 2 hrs; assay type: cell-based
Outline: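 Rat cerebellar granule cells, 11-13 days in culture, exposed 2 h to the compound across a concentration range. LDH efflux into the culture medium was measured, and pEC50 was taken from concentration-response curves. Two separate experiments, each in triplicate, mean ± SEM.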

[5] = Cytotoxicity in Sprague-Dawley rat CGN cells assessed as LDH release at 100 nM after 2 hrs in presence of 1 uM tetrodotoxin; assay type: cell-based; settings: 0.1 µM
[6] = Increase in extracellular acidification rate in Sprague-Dawley rat CGN cells at 100 nM by cytosensor microphysiometer; assay type: cell-based; settings: 0.1 µM
[7] = Cytotoxicity in Sprague-Dawley rat CGN cells assessed as LDH release after 2 hrs in presence of 1 uM tetrodotoxin; assay type: cell-based

Row | SMILES | Activity [1] | CC50 [2] [µM] | Activity [3] [µM] | Activity (Carassius auratus) | EC50 ([4]; read-out: EC50) [µM] | Activity [5] | Activity [6] [%] | Activity [7] | EC50 ([4]; read-out: pEC50 (converted)) [µM]
1 | C=C1CC(=O)N[C@@H](C)C(=O)N(C)[C@@H](C(C)C)C(=O)NCC(=O)O[C@@H](/C(C)=C/C(C)=C/C(C)(C)C)[C@H]1C | Dose-dependent effect and tde | 5 |  |  |  |  |  |  | 
2 | C=C1CC(=O)N[C@@H](C)C(=O)N(C)[C@@H](C(C)C)C(=O)NCC(=O)O[C@H](/C(C)=C/C(C)=C/C(C)(C)C)[C@H]1C | Dose-dependent effect and tde | 10 |  |  |  |  |  |  | 
3 | C=C1CC(=O)N[C@@H](C)C(=O)N(C)[C@@H](C(C)C)C(=O)NCC(=O)O[C@H](/C(C)=C/C(C)=C/C(C)(C)C)[C@@H]1C | Dose-dependent effect and tde | 10 | 5 | Non-toxic | 8.1 |  |  |  | 
4 | C=C1CC(=O)N[C@@H](C)C(=O)N(C)[C@@H](C(C)C)C(=O)NCC(=O)O[C@@H](/C(C)=C/C(C)=C/C(C)(C)C)[C@@H]1C [ANTILLATOXIN] | Dose-dependent effect and tde | 0.18 | 0.041 | 0.1 µM | 0.042 | Non-toxic | 300 | Non-toxic | 0.0457
